# In the library only some 7.1% were active in any assay of this set; here they are far more common.
# H69AR inhibit = proliferation blockers of H69AR lung cancer cells, primary screen, cell-based, human, 86K library; H69AR lung tumor viability, ATP luminescence, 72 h; hits give low values; viability, % at 10 µM; 85,000 tested, 6% active;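 active means viability at or below 40%; inactive means viability above 40%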;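 further: multidrug resistant small cell line overexpressing MRP-1 efflux transporter; 100% = mean luminescence of untreated control wells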
# HCT116 PTEN-null = growth suppression of PTEN-null HCT116, primary screen, cell-based, CellTiter-Glo. HCT116 PTEN-null viability, 60 h; hits give low values. viability, % at 10 µM. 140,000 tested, 1.2% active;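 active means viability at or below a set limit, 4 SD under the median of all tested compounds, cut at about 3.7% in these data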;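 further: PTEN knockout HCT116 line with beta catenin targeted HCT116 as companion control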
# HCT116 bCat-KO = primary screen for growth suppressors in beta-catenin knockout HCT116 cells (colon tumor, human). 140,000 tested, 1.5% active. viability, % at 10 µM. HCT116 beta-catenin knockout viability, CellTiter-Glo, 60 h; hits give low values;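 active means viability at or under a set limit, the compound median less 4 SD, cut at about 6% in these data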;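 further: 0% = Hyamine 1622 control at 20 µM and 100% = untreated cell control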
# Fibroblast inh = antiproliferative effect on LL 47 fibroblasts – human, LL 47 cells, CellTiter-Glo luminescence, primary screen | LL 47 human lung fibroblast viability, ATP luminescence; hits give low values | viability, % at 10 µM | 85,000 tested, 1.1% active | AID 719, 2007;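 active means viability at or below 50% in the single dose screen; inactive means viability above 50%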;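 further: compound exposure lasted 72 h before the ATP readout; 100% = median luminescence of untreated cell-only wells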
#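 Assay system: human lung fibroblast line LL 47, low passage. Input: 1,150 fibroblasts seeded per well. Times: overnight cell rest, 72 h compound treatment at 37 °C. Evaluation: % viability of median cell-only signal. Technique: luminescent ATP detection, CellTiter-Glo. Control set: cell-only wells, no compound.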
# Cav32 inh = Cav3.2 calcium influx blockers – cell-based, Fluo-4 calcium fluorescence, FDSS, MLSMR library, primary screen; Voltage-dependent T-type calcium channel subunit alpha-1H (Homo sapiens), O95180; Cav3.2-expressing cells; hits give low values; B-score at 10 µM; 100,000 tested, 4% active; AID 449739, 2010;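 active means single-dose well whose peak fluorescence ratio is a statistical outlier from its plate by either plate-standardised score or position-corrected B-score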
# HUVEC prolif 384 = inhibitors of HUVEC proliferation, primary screen, cell-based, 384-well | CellTiter-Glo luminescence, 72 h; hits give low values | 86,000 tested, 1.1% active | viability, % at 10 µM (by protocol);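 active means viability at or below 30%; inactive means viability above 30%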;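 further: 100% = median luminescence of DMSO-only cell control wells on each plate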
# Numbers without * were called inactive; x = no result shown.
SMILES,H69AR inhibit,HCT116 PTEN-null,HCT116 bCat-KO,Fibroblast inh,Cav32 inh,HUVEC prolif 384
O=C1C(Cl)=C(Nc2ccccc2O)C(=O)N1CCc1ccccc1,x,81,84,x,x,x
CC/C(=N\NC(=O)CSc1ncccn1)c1ccc2c(c1)OCCO2,x,102,96,x,x,x
CC1(C)CC(NC(=O)c2ccc3c(c2)OCO3)CC(C)(C)N1,96,78,82,99,1.5,99
Cc1nn(Cc2ccccc2Cl)c(C)c1C(=O)NCCN1C(=O)S/C(=C\c2ccccc2)C1=O,x,103,101,x,x,x
Cc1ccc(N(CC(O)CON=C2c3ccccc3-c3ccccc32)S(C)(=O)=O)cc1 (stereo not drawn),15*,15,19,98,-2.1,66
Nc1c(S(=O)(=O)c2cccs2)c2nc3ccccc3nc2n1/N=C/c1cccc(O)c1,4.0*,2.2*,2.7*,56,-1.4,4.9*
CCOc1ccc(NS(=O)(=O)c2ccc(NS(=O)(=O)c3ccc(SC)cc3)cc2)cc1,68,97,98,87,-2.6,43
O=S(=O)(NC12CC3CC(CC(C3)C1)C2)c1ccc(F)cc1,99,80,78,97,-0.51,112
O=C(CCS(=O)(=O)c1ccc(Br)cc1)N1CCN(c2ccccc2Cl)CC1,87,88,91,104,-5.7*,85
Cc1ccc(-c2nnc(SCC(=O)Nc3ccc(S(=O)(=O)N4CCCCCC4)cc3)o2)cc1,8.8*,85,89,81,-1.9,37
OC(CCCN1CCC(O)(c2ccc(Cl)cc2)CC1)c1ccc(F)cc1 (stereo not drawn),81,0.7*,0.6*,88,-1.3,116
Cc1cc(C)c(C#N)c(SCC(=O)N2CCN(Cc3ccccc3)CC2)n1,x,82,91,x,-1,x
Cc1ccc2[nH]c(=O)c(CN(Cc3cccnc3)C(=O)c3ccncc3)cc2c1,28*,47,46,88,0.18,62
O=C(NC1CCCCC1)C1CC=CCC1C(=O)OCC(Cl)=C(Cl)Cl (stereo not drawn),92,94,101,97,-7.5*,111
O=C(COC(=O)CC(c1ccccc1)c1ccccc1)Nc1c(F)cccc1F,x,89,86,x,x,x
CCn1c(SCC(=O)Nc2oc(-c3ccccc3)c(-c3ccccc3)c2C#N)nnc1-c1ccco1,89,96,88,109,-4.7*,89
Cc1cc(=O)n2[nH]c(N)c(N=Nc3ccccc3)c2n1,x,78,74,x,x,x
CC(C(=O)NCc1ccc2c(c1)OCO2)N1c2cccc3cccc(c23)S1(=O)=O (stereo not drawn),87,79,93,92,-5.1*,109
CCOC(=O)c1cnc(SC)nc1Sc1ccccc1,98,87,85,99,-0.46,110
COc1ccccc1-c1noc(-c2ccccc2C(=O)N2CCOCC2)n1,86,115,101,97,0.89,103
COCCNC(=O)Cn1cnc2c1c(=O)n(C)c(=O)n2C,87,97,88,103,-5.3*,98
O=C(Cc1ccccc1)NCC(=O)OCc1ccc([N+](=O)[O-])cc1,x,92,110,x,x,x
c1cc2c(cc1C1=Nn3c(nnc3C3CCCCC3)SC1)OCO2,29*,38,48,84,-2.4,75
Cc1ccccc1-c1noc(-c2ccc(Cl)cc2)n1,91,77,67,99,0.0047,97
O=[N+]([O-])c1cc(S(=O)(=O)N2CCCC2)ccc1N/N=C1/CCCc2ccccc21,x,84,84,x,x,x
SMILES,H69AR inhibit,HCT116 PTEN-null,HCT116 bCat-KO,Fibroblast inh,Cav32 inh,HUVEC prolif 384
COC(=O)c1ccccc1NC(=O)Nc1ccc2c(c1)OCO2,107,97,99,97,0.49,86
CN1C/C(=C/c2ccsc2)C(=O)/C(=C/c2ccsc2)C1,x,3.1*,3.5*,x,x,x
CCc1nc(SCC(=O)Nc2nccs2)c2oc3ccccc3c2n1,13*,93,90,76,x,69
CCOC(=O)CSc1cccc2cccnc12,0.3*,2.7*,6.0*,46*,-0.53,66
CCNc1nc(NC(C)C)nc(N(C#N)C(C)C(=O)N(C)C)n1 (stereo not drawn),x,101,89,89,1.4,83
CCc1cccc(C)c1NC(=S)N(Cc1cccnc1)Cc1ccco1,x,76,81,x,x,x
CCN(CCNC(=O)C1CCN(Cc2nc(-c3cccc(Cl)c3)oc2C)CC1)c1ccccc1,3.0*,1.5*,1.3*,43*,-6.9*,5.4*
Nc1c(Cl)ncnc1N/N=C/c1ccnc2ccccc12,x,97,96,x,x,x
CCOc1ccc(NC(=NCc2ccc3c(c2)OCO3)SC2CC(=O)N(c3ccc(OCC)cc3)C2=O)cc1 (stereo not drawn),101,8,2.2*,43*,0.31,26*
COc1ccccc1N1CCN(C(=O)c2cc(C3CC3)on2)CC1,94,104,92,110,-0.43,103
O=C(Nc1cccc(Cl)c1Cl)C1CC(=O)N(c2ccc(Br)cc2)C1 (stereo not drawn),103,95,85,94,-1.5,83
Cc1ccc(-c2nnn(CC(=O)N(CC(=O)NC3CCCC3)c3ccc(F)c(Cl)c3)n2)o1,7.8*,63,73,83,-1.4,52
CCN1C(=O)/C(=C/c2ccc(C)s2)NC1=S,4.1*,99,83,102,-0.1,97
CCN(CC)S(=O)(=O)c1ccc(C(=O)N2CCCCC2)cc1,100,103,87,101,0.21,92
Cc1ccc(S(=O)(=O)n2nc(-c3ccc(Cl)cc3)nc2NCc2ccco2)cc1,76,77,69,92,-6.6*,79
CC(=O)Nc1c(C(=O)C2CC2)oc2ccccc12,86,91,102,91,0.3,97
O=C1c2ccccc2C(=O)c2c1oc(C(F)(F)F)c2C(=O)c1ccccc1,0.7*,1.8*,2.0*,3.1*,x,3.5*
COc1ccc(-c2cc3ccccc3oc2=O)cc1NC(=O)c1ccc([N+](=O)[O-])o1,x,28,31,x,0.00041,x
O=S(=O)(Nc1nc2ccccc2nc1NCCN1CCOCC1)c1cccc(Cl)c1,96,91,97,96,-1.3,88
CCOC(=O)c1c(C2COc3ccccc3O2)csc1NC(=O)c1ccco1 (stereo not drawn),31*,81,75,102,-1.2,83
Cc1ccc(Cc2cnc(NC(=O)c3cccs3)s2)cc1,17*,28,37,78,-3.2,56
CCc1ccc(-c2nc(CN3CCCC(C(=O)O)C3)c(C)o2)cc1 (stereo not drawn),107,91,109,98,0.58,108
O=C(C1CCCN(CCCc2ccccc2)C1)N1CCCCCC1 (stereo not drawn),x,83,89,x,x,x
CCOc1ccc(-n2c(N)c(-c3nc4ccccc4n3C)c3nc4ccccc4nc32)cc1,x,47,54,x,x,x
